Results on one compound are retold here after ChEMBL document CHEMBL4680101, “Discovery and Optimization of Allosteric Inhibitors of Mutant Isocitrate Dehydrogenase 1 (R132H IDH1) Displaying Activity in Human Acute Myeloid Leukemia Cells” (J Med Chem, 2016).

The structures appear in SMILES notation. Calls of active or inactive are those of the source. The rule behind the calls is not given here. Bounds are passed on as bounds.

The target in data set [1] is Isocitrate dehydrogenase [NADP] cytoplasmic (Homo sapiens, UniProt O75874, R132C). The experiment in a line: Inhibition of IDH1 R132C mutant (unknown origin) using alpha-ketoglutarate and NADPH incubated for 30 mins by fluorescence based assay. In short, it runs like this:
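IDH1 R132C (100 nM) in 20 mM Tris pH 7.5, 10 mM MgCl2, 150 mM NaCl, 0.03% BSA with 0.5 mM α-ketoglutarate and 50 µM NADPH. Reaction 30 min at 26 °C. NADPH consumption read via diaphorase/resazurin coupling, resorufin fluorescence Ex544/Em590.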

The target in data set [2] is 11-beta-hydroxysteroid dehydrogenase 1 (Homo sapiens, UniProt P28845). The experiment in a line: Inhibition of active recombinant human N-terminal His-tagged 11-betaHSD1 expressed in Escherichia coli using cortisone, NADPH and glucose-6-phosphate incubated for 2 hrs by glucose-6-phosphate dehydrogenase based coupled HTRF immuno-competitive assay. The procedure, abridged:
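Coupled HTRF immuno-competitive assay: 11β-HSD1 (1.5 µg/ml) in 100 mM potassium phosphate pH 7.6 with 160 nM cortisone, 1 mM EDTA, 1 mM glucose-6-phosphate and 12.5 µg/ml G6PD, started with 0.1 mM NADPH. Reaction 30 min at 37 °C, stopped with glycyrrhetinic acid in cortisol-d2, then anti-cortisol cryptate for 2 h at room temperature. TR-FRET read-out.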
For orientation: Time-resolved FRET reads energy transfer from a long-lived donor to a nearby acceptor.

Data set [3] has as its target T1, Isocitrate dehydrogenase [NADP] cytoplasmic (Homo sapiens, UniProt O75874, R132H). Description: Allosteric inhibition of IDH1 R132H mutant (unknown origin) expressed in HEK293T cells assessed as reduction in 2-HG production incubated for 48 hrs by LC-MS/MS analysis. It is filed as cell-based. In short, it runs like this: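 HEK293T cells reverse-transfected with pcDNA3.1 IDH1 R132H (Lipofectamine 2000), 6 h at 37 °C in 1% FBS plating medium, then assay medium. Compound added in DMSO (0.15% final), 48 h at 37 °C. Medium 2-HG quantified by HILIC LC-MS/MS with D3-2-HG internal standard, normalised to Hoechst nuclear count. Mean of two biological replicates.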
Target sequence in this assay (O75874 2-414 R132H limits assumed): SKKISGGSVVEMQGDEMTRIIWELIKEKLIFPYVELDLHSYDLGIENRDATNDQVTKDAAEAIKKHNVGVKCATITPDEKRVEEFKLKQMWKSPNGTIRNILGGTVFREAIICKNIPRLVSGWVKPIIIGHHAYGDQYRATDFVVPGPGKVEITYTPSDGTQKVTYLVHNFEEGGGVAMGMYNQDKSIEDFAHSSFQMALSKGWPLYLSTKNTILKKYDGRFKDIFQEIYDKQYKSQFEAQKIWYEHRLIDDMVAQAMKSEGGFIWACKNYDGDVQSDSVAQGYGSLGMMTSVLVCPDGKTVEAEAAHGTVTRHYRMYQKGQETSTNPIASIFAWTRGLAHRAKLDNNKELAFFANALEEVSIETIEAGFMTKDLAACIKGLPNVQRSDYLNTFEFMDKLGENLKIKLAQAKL

For data set [4], the system named is HeLa. Description: Cytotoxicity in human HeLa cells. It is filed as cell-based.
The subject of data set [5] is Isocitrate dehydrogenase [NADP] cytoplasmic (Homo sapiens), O75874 [R132H]. The experiment in a line: (§1) Allosteric inhibition of Myc-tagged IDH1 R132H mutant (unknown origin) expressed in human THP-1 cells assessed as inhibition of 2-HG production incubated for 5 days in presence of doxycycline by LC-MS/MS analysis. Type of data set: cell-based. To be noted: filed as negative allosteric modulator, time 5.0 day. In short, it runs like this: (§2)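 THP1 cells carrying doxycycline-inducible Myc-tagged IDH1 R132H (lentiviral, blasticidin-selected) cultured 5 days with doxycycline and compound. 2-HG measured by HILIC LC-MS/MS after solid-phase extraction, D3-2-HG internal standard, against a medium-spiked standard curve. Mean of two biological replicates.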

Data set [6] concerns the target T1, Isocitrate dehydrogenase [NADP] cytoplasmic. The description is as §1. It is filed as cell-based. The procedure, abridged:
as §2
Target sequence in this assay (O75874 whole entry R132H): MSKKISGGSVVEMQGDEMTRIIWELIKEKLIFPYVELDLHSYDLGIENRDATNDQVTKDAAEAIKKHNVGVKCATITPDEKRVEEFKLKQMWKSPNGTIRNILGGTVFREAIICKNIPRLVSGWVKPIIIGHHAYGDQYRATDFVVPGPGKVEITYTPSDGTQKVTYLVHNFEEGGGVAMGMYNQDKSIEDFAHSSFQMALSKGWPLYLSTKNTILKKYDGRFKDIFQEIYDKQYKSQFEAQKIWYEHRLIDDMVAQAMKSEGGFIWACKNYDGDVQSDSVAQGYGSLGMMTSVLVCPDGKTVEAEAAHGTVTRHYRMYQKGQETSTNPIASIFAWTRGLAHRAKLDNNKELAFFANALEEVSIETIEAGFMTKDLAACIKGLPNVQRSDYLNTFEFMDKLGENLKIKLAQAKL

Data set [7] has as its system Isocitrate dehydrogenase [NADP] cytoplasmic (Homo sapiens), O75874 [R132H]. The experiment in a line: Allosteric inhibition of Myc-tagged IDH1 R132H mutant (unknown origin) expressed in human THP-1 cells assessed as inhibition of 2-HG production at >=10 uM incubated for 5 days in presence of doxycycline by LC-MS/MS analysis. It is filed as cell-based. As to conditions: filed as negative allosteric modulator, dose microM >=10, time 5.0 day. In short, it runs like this: as §2

Data set [8] relates to THP-1. Description: Effect on cell proliferation in human THP-1 cells. Type of data set: ADME, cell-based.
Data set [9] can be described thus: Effect on cell differentiation in human THP-1 cells. Type of data set: ADME, cell-based.
The test system of data set [10] is Leukemic blast cell. The experiment in a line: Induction of myeloid differentiation in human primary AML blast cells from patient with IDH1 R132H mutation assessed as up-regulation of CD11b at 1 times to 8 times IC50 incubated for 14 days by flow cytometry. It is filed as functional, tissue-based. As to conditions: time 14.0 day. In short, it runs like this: (§3)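 Primary AML cells (≥80% blasts), 2 x 10^4 per condition in methylcellulose with cytokines (IL-3, IL-6, IL-11, FLT3L, SCF, TPO, G-CSF, EPO). Compound at 1x, 4x, 8x cellular IC50 or DMSO (1:1000), 14 days at 37 °C. Recovered cells stained for CD11b, CD15 and CD117, ≥30 min at 4 °C, read by flow cytometry.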
A general note: In flow cytometry, cells or beads pass a laser one at a time.

For data set [11], the system named is Leukemic blast cell. Description: Induction of myeloid differentiation in human primary AML blast cells from patient with IDH1 R132H mutation assessed as up-regulation of CD15 at 1 times to 8 times IC50 incubated for 14 days by flow cytometry. It is filed as functional, tissue-based. To be noted: time 14.0 day. The procedure, abridged:
as §3

Data set [12] has as its system Leukemic blast cell. Description: Induction of myeloid differentiation in human primary AML blast cells from patient with IDH1 R132H mutation assessed as down-regulation of CD117 at 1 times to 8 times IC50 incubated for 14 days by flow cytometry. It is filed as functional, tissue-based. As to conditions: time 14.0 day. The procedure, abridged: as §3
Data set [13] deals with Leukemic blast cell. Description: Induction of myeloid differentiation in human primary AML blast cells from patient with IDH1 R132H mutation assessed as induction of mature cellular morphology at 1 times to 8 times IC50 incubated for 14 days by cytospin based analysis. It is filed as functional, tissue-based. To be noted: time 14.0 day. The procedure, abridged:
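Primary IDH1 R132H AML cells in cytokine-supplemented methylcellulose with compound or DMSO vehicle for 14 days. Cells recovered by dilution in PBS and centrifugation, then examined on cytospin preparations for morphology.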

The test system of data set [14] is Leukemic blast cell. Description: Induction of myeloid differentiation in human primary AML blast cells from patient with IDH1 R132H mutation assessed as increase in clonogenic activity at 1 times to 8 times IC50 incubated for 14 days by cytospin based analysis. It is filed as functional, tissue-based. To be noted: time 14.0 day. The procedure, abridged:
(§4)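 Primary AML cells (≥80% blasts) seeded at 2 x 10^4 per condition in cytokine-supplemented methylcellulose with compound or DMSO vehicle (1:1000), 37 °C, 5% CO2. Colonies scored and counted after 14 days, expressed relative to vehicle control. Three independent experiments, mean ± standard error.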

In data set [15] the test system is Leukemic blast cell. The experiment in a line: Induction of myeloid differentiation in human primary AML blast cells from patient with wild type IDH1 assessed as increase in clonogenic activity at 1 times to 8 times IC50 incubated for 14 days by cytospin based analysis. It is filed as functional, tissue-based. To be noted: time 14.0 day. The procedure, abridged:
as §4

The test system of data set [16] is Leukemic blast cell. Description: Induction of myeloid differentiation in human primary AML blast cells from patient with wild type IDH1 assessed as up-regulation of CD11b at 1 times to 8 times IC50 incubated for 14 days by flow cytometry. Type of data set: functional, tissue-based. As to conditions: time 14.0 day. The procedure, abridged: as §3
The subject of data set [17] is Leukemic blast cell. The experiment in a line: Induction of myeloid differentiation in human primary AML blast cells from patient with wild type IDH1 assessed as up-regulation of CD15 at 1 times to 8 times IC50 incubated for 14 days by flow cytometry. It is filed as functional, tissue-based. As to conditions: time 14.0 day. The procedure, abridged: as §3
For data set [18], the system named is Leukemic blast cell. Description: Induction of myeloid differentiation in human primary AML blast cells from patient with wild type IDH1 assessed as down-regulation of CD117 at 1 times to 8 times IC50 incubated for 14 days by flow cytometry. Type of data set: functional, tissue-based. As to conditions: time 14.0 day. In short, it runs like this:
as §3

Data set [19] has as its target Isocitrate dehydrogenase [NADP] cytoplasmic (Homo sapiens, UniProt O75874). The experiment in a line: Inhibition of wild type IDH1 (unknown origin) using isocitrate and NADP incubated for 30 mins by fluorescence based assay.
Data set [20] has as its target T2, Isocitrate dehydrogenase [NADP], mitochondrial (Homo sapiens, UniProt P48735).
T2 sequence (P48735 whole entry): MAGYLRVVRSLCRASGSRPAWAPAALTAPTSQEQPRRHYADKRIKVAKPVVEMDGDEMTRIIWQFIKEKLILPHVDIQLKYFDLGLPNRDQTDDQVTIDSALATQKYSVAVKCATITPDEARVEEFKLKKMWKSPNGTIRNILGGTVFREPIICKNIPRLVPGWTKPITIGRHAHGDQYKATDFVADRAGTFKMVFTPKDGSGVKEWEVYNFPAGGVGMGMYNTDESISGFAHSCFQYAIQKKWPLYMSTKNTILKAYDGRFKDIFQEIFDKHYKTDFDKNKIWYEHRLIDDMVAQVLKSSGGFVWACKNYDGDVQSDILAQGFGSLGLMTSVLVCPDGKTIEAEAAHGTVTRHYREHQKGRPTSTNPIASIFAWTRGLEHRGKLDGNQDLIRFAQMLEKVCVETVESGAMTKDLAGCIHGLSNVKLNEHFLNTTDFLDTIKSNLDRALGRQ
Description: Inhibition of wild type IDH2 (unknown origin) using isocitrate and NADP incubated for 60 mins by fluorescence based assay.

Data set [21] has as its target Glucose-6-phosphate 1-dehydrogenase (Homo sapiens, UniProt P11413). The experiment in a line: Inhibition of wild type G6PD (unknown origin) using glucose-6-phosphate and NADP incubated for 30 mins by fluorescence based assay.
Data set [22] has as its target T1, Isocitrate dehydrogenase [NADP] cytoplasmic. The experiment in a line: Inhibition of IDH1 R132H mutant (unknown origin) using alpha-ketoglutarate and NADPH incubated for 60 mins by fluorescence based assay.
Target sequence in this assay (O75874 2-414 R132H limits assumed): as the sequence (O75874 2-414 R132H limits assumed) above

Usually IC50 stands for the concentration that gives 50% inhibition. What is called inhibition is the change of the read-out against control, counted positive when it falls.

Sequence of Isocitrate dehydrogenase [NADP] cytoplasmic (Homo sapiens), O75874 [R132H] (O75874 whole entry R132H): as the sequence (O75874 whole entry R132H) above
Sequence of 11-beta-hydroxysteroid dehydrogenase 1 (P28845 whole entry): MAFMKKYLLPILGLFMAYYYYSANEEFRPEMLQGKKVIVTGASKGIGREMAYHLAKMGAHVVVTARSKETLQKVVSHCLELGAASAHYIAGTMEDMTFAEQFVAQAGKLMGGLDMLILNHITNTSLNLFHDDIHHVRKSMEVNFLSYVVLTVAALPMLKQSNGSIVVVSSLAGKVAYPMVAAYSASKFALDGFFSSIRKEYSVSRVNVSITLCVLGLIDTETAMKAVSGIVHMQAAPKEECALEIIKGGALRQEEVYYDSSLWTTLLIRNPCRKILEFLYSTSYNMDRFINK
Sequence of Isocitrate dehydrogenase [NADP] cytoplasmic (Homo sapiens, UniProt O75874) (O75874 whole entry): as the sequence (O75874 whole entry R132H) above, with H132R counted along it
Sequence of Isocitrate dehydrogenase [NADP] cytoplasmic (Homo sapiens, UniProt O75874, R132C) (O75874 2-414 R132C limits assumed): as the sequence (O75874 2-414 R132H limits assumed) above, with H131C counted along it
Sequence of Glucose-6-phosphate 1-dehydrogenase (P11413 whole entry): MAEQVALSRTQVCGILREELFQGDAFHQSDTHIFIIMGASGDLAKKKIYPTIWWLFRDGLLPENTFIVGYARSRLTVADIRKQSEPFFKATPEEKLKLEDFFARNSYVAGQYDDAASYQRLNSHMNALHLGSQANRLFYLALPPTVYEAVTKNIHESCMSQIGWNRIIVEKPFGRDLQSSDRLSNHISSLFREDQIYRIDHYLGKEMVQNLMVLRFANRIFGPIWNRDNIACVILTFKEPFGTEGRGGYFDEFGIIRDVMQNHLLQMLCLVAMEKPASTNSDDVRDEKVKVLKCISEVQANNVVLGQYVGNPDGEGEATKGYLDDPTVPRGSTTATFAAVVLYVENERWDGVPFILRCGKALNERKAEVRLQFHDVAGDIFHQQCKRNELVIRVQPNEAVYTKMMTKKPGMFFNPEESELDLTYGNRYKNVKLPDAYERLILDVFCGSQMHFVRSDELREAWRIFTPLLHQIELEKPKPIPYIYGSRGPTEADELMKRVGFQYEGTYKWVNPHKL

Take `CC(C)CCOc1nc(N2C[C@@H]3[C@H](C2)[C@H]3C(=O)O)ccc1C(=O)NC1C2CC3CC1CC(O)(C3)C2` (some centres not stated): the IC50 in data set [1] is 470 nM; in [2], 9 nM; in data set [3], 2300 nM; in [4], greater than 30000 nM; in data set [6], 1900 nM; in data set [19], greater than 50000 nM. The half-maximal inhibitory concentration (IC50) is greater than 50000 nM in data set [20], greater than 50000 nM in [21] and 270 nM in data set [22]. The inhibition result in [5] was “Dose-dependent effect”; in data set [7], 100%. Moreover, the Activity result in data set [8] and in data set [9] was “Non-Toxic” throughout. For the same compound, the outcome in data set [10], in data set [11], in data set [12], in data set [13] and in [14] was Active. For the same compound, the outcome in data set [15], in [16], in data set [17] and in [18] was inactive.
